# ABHD4 inh – inhibits mouse alpha/beta hydrolase domain 4 | 370,000 compounds, 0.54% hits | purified mABHD4, FP-Rh probe fluorescence polarization | Q8VD66 | inhibition, % at 8.92 µM | AID 720543;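 active = inhibition exceeding the mean over every tested compound plus 3 SD, cut at about 30% in these data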;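 also: 0% = plate median of compound wells and 100% = S159A mutant with DMSO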
#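 assay system = mABHD4 protein | compound dosing = single nominal dose of 8.92 µM, 0.89% DMSO final | read-out basis = percent inhibition of probe binding, normalized to plate controls | schedule = Enzyme–compound pre-incubation 45 min, then probe 60 min, both 25 °C | detection = fluorescence polarization, excitation 525 nm, emission 598 nm, BODIPY TMR filters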
# SIAE primary – human SIAE inhibition, primary screen. Q9HAT2. SIAE FP-Rh probe binding, fluorescence polarization. inhibition, % at 9.66 µM. 370,000 compounds, 0.69% hits;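 active = inhibition above a cutoff: mean of compounds within the control limits plus 3 SD of those, cut at about 17% in these data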;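 also: 0% = plate median of compound wells and 100% = probe without SIAE protein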
# Target sequence (Q9HAT2 whole entry, looked up): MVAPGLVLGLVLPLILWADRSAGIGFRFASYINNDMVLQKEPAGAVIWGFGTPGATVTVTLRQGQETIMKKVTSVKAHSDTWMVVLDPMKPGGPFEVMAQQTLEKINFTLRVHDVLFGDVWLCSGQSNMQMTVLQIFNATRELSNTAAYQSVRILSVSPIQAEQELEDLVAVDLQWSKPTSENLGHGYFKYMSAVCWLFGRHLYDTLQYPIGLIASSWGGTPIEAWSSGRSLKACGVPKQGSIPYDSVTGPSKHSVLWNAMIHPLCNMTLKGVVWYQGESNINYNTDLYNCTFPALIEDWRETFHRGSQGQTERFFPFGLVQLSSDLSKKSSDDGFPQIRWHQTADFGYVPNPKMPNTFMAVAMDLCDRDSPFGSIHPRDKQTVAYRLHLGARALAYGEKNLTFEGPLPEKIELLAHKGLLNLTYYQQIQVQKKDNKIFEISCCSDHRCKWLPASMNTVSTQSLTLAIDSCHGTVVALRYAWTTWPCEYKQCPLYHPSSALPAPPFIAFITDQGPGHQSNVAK
# PAD4 inh – inhibitors of human PAD4. recombinant PAD4, RCA probe fluorescence polarization. inhibition, % at 6.36 µM. 330,000 compounds, 0.41% hits. AID 485272;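 active = percent inhibition above a cutoff equal to the mean of all tested compounds plus 3 SD, cut at about 15% in these data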;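 also: 0% = PAD4 with RCA probe and DMSO and 100% = probe without PAD4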
# HTRA1 inhibitor – inhibitors of human serine peptidase HTRA1; Q92743; recombinant HTRA1, FP-rhodamine activity-based probe, fluorescence polarization; inhibition, % at 5.96 µM; 340,000 compounds, 0.5% hits; in the data active = inhibition above about 36%;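 also: 0% = enzyme with DMSO and 100% = wells lacking enzyme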
# TCR-CD3 inh – blocks the human TCR-CD3 interaction; 360,000 compounds, 0.37% hits; inhibition, % at 9.4 µM; TAMRA-labeled TCR probe fluorescence, biochemical; AID 651800; in the data active = inhibition above about 19%;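 also: recombinant mutant TCR 2C K166C tagged with TAMRA read by polarization; 0% = receptor in buffer alone and 100% = receptor with positive control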
# PRMT1 FP inh – PRMT1 (human) inhibition, primary screen; inhibition, % at 2.79 µM; 370,000 compounds, 1.3% hits; Q99873; recombinant PRMT1, activity-based probe fluorescence polarization;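 active = inhibition above about 21% made by adding two undisclosed values, limit read from the data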
# The depositor's hits bear a star; x = not tested or not shown. Compounds with a hit are over-represented: about 2.9% of the library has one in this group of screens.
SMILES,ABHD4 inh,SIAE primary,PAD4 inh,HTRA1 inhibitor,TCR-CD3 inh,PRMT1 FP inh
Cc1ccc(-c2cc(C(=O)OCC(=O)N(C)c3c(N)n(Cc4ccccc4)c(=O)[nH]c3=O)c3ccccc3n2)o1,1,2,-5,-22,-5,24*
O=C(CSc1ccc2c(c1)OCCO2)NCc1ccco1,-8,4,1,-8,-7,22*
Cc1cc(Nc2ccc(O)cc2)ccc1N,x,x,35*,x,x,x
CN(C)CCCN(C(=O)c1ccc(S(=O)(=O)N2CCc3ccccc32)cc1)c1nc2ccc(F)cc2s1,7,-5,2,-26,5,23*
C/C(=C/c1oc2ccc(O)cc2c1[N+](=O)[O-])N(C)C,21,2,-2,4,-4,24*
Cn1nnnc1SCC1=C(C(=O)O)N2C(=O)C(NC(=O)Cn3nc(C(F)F)cc3C3CC3)C2SC1 (stereo not given),7,0,-7,11,0,24*
CCOc1cc(CNc2ccc3[nH]c(=O)[nH]c3c2)ccc1OCC(=O)NC(C)(C)C,9,3,-15,2,-1,10
CC(=O)Nc1ccc(S(=O)(=O)NCC(=O)N2CCN(S(=O)(=O)c3cccs3)CC2)cc1,0,-1,10,-2,3,24*
COc1ccc2c(c1)c(=O)oc1c(C)c(OCc3cc(C(=O)O)oc3C)ccc12,32*,-3,-2,-8,6,-1
COc1ccc(NCc2nnc(SCC(=O)Nc3ccccc3OC)o2)cc1,-3,-17,2,1,-1,22*
C#CCNC(=O)C[C@H]1C[C@@]2(C(=O)OC)C(=C[C@H](C(C)(C)C)O[C@@H]2C)N(Cc2ccco2)C1=O,-3,5,x,x,x,3
COC(=O)C1=C(C)N(Cc2ccco2)C(=O)/C1=C\c1ccc([N+](=O)[O-])cc1,10,5,-2,4,-4,24*
O=C(Cn1nc2ccccc2n1)N/N=C/c1cc(Cl)cc([N+](=O)[O-])c1O,9,3,x,15,56*,2
O=C(/C=C1\NC2(CCCC2)Cc2ccccc21)N1CCOCC1,0,2,-1,1,6,27*
NC(=S)N/N=C/c1ccc(-c2ccc([N+](=O)[O-])cc2)o1,15,9,-4,22,3,21*
COC(=O)[C@]12C[C@H](CC(=O)NCc3ccc(C)o3)C(=O)N(CCC3=CCCCC3)C1=C[C@H](C(C)C)O[C@@H]2C1CC1,6,4,x,x,x,6
Cc1ccc(OCc2nnc(SCC(=O)O)n2N)cc1,3,0,3,5,3,-1
CN(C)c1ccc(-c2nc3ncc(Cl)cc3[nH]2)cc1,11,-2,x,x,x,5
CCOc1cc(C2CC(=O)N3CN(C4CCCCC4)CSC3=C2C#N)ccc1O (stereo not given),10,3,-7,-4,1,32*
Cc1cc(C)nc(Nc2ccc(O)cc2)n1,4,8,1,2,2,0
c1ccc(CC(Nc2cccnc2)c2ccccc2)cc1 (stereo not given),-13,-2,x,x,-7,10
O=C(Nc1nc(Cc2ccccc2)c(-c2ccccc2)n1Cc1ccccc1)c1ccccc1,2,-5,x,x,x,0
O=C(NC1CCCCN(Cc2cccc(C(F)(F)F)c2)C1=O)c1ccc(-c2ccccc2)cc1 (stereo not given),-4,-2,x,x,x,2
CC(Sc1nnc(NC2CC2)s1)C(=O)Nc1ccc(S(N)(=O)=O)cc1 (stereo not given),-1,-2,2,0,-8,-4
CCOc1ccccc1NC(=O)c1cc2c(C)nn(-c3ccccc3)c2s1,-5,13,x,x,x,0
SMILES,ABHD4 inh,SIAE primary,PAD4 inh,HTRA1 inhibitor,TCR-CD3 inh,PRMT1 FP inh
CC(C)N1Cc2nnn(Cc3ccccc3)c2-c2cc(N3CCCC3)ccc2S1(=O)=O,27,2,x,x,x,-1
CC(=O)C(Sc1nn(C)c(=S)s1)C(=O)Nc1ccccc1 (stereo not given),-4,1,0,-6,-4,24*
COc1ccc(N)cc1-n1c(C)ccc1C,28,13,10,21,0,27*
COC(=O)C1CN(Cc2ccccc2)CCS(=O)(=O)N1Cc1ccc(Cl)cc1 (stereo not given),-4,2,x,x,x,-1
COCCn1c(C)cc(C(=O)COc2cccnc2[N+](=O)[O-])c1C,3,4,-5,-2,6,2
O=C(O)c1ccccc1NCc1cccnc1,1,2,-5,x,0,1
Cn1c2ccccc2c(=O)c2c(=O)n(Cc3ccco3)c(-c3ccc(F)cc3)nc21,-15,-7,-3,-2,-5,6
